Experimental data published in ChEMBL document CHEMBL4725393, “Prodrug Strategies to Improve the Solubility of the HCV NS5A Inhibitor Pibrentasvir (ABT-530)” (J Med Chem, 2020).
Values after ≈ are worked out from the molar mass of the structure shown.

Key:
[1] = AUC in beagle dog assessed as pibrentasvir1 level at 40 mg, po measured up to 24 hrs; type: ADME, organism-based, Canis lupus familiaris; set-up: route oral, dose 40 mg, time <=24; settings: in vivo
Procedure, shortened: (§1)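 The dose equalled 40 mg PIB after adjustment for prodrug MW. Food was returned at 12 h. K2EDTA plasma was sampled at 0.25–24 h. Cmax is in ng/mL and AUC in ng·h/mL.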

[2] = Equilibrium solubility of compound at pH 1 incubated for 24 to 48 hrs by HPLC analysis; type: physicochemical; settings: buffer, time 24-48 hrs
Procedure, shortened: (§2)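 For equilibrium solubility, excess solid was added to 3–4 mL of medium, in triplicate. Suspension pH was read after equilibration. Solids were removed by centrifugation at 4000 rpm at 25 °C, and the supernatant was passed through a 0.45 µm filter, discarding the first 2 mL. The filtrate was quantified by HPLC against standard curves.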

[3] = Stability of compound at pH 7.4 assessed as prodrug remaining level at 125 ug/ml incubated for 24 hrs by HPLC analysis; type: physicochemical; settings: buffer, pH 7.4, 24 h, at 125 µg/mL
Procedure, shortened: (§3)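 A DMSO stock of about 1.25 mg/mL was diluted into 0.1 N HCl (pH 1) or 50 mM phosphate buffer (pH 7.4), giving final concentrations of ~125 µg/mL prodrug and 10% DMSO. The solution was filtered and held at 37 °C in the HPLC autosampler, with injections at several times over 24 h. Percent remaining was calculated from prodrug peak area relative to t0.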

[4] = Cmax in CD1 mouse assessed as pibrentasvir1 level at 6 mg/kg, po measured up to 24 hrs; type: ADME, organism-based; set-up: route oral, dose 6 mg/kg, time <=24; settings: in vivo
Procedure, shortened: (§4)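 CD-1 mice with free access to food and water received an oral gavage of prodrug or PIB at 10 mL/kg in 0.2% HPMC. The dose was adjusted for prodrug MW to equal 6 mg/kg PIB. K2EDTA blood was drawn at 0.25, 0.5, 1, 3, 6, 9, 12 and 24 h. Plasma was spun at 3200 x g for 5 min at ~4°C and stored below -15°C. PIB and prodrug were measured; AUC in ng·h/mL, Cmax in ng/mL.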

[5] = Solubility in FeSSIF at pH 5; type: physicochemical; procedure, shortened: as §2
[6] = Stability of compound at pH 1 assessed as prodrug remaining level at 125 ug/ml incubated for 24 hrs by HPLC analysis; type: physicochemical; settings: buffer, pH 1, 24 h, at 125 µg/mL; procedure, shortened: as §3
[7] = Equilibrium solubility of compound at pH 7.4 incubated for 24 to 48 hrs by HPLC analysis; type: physicochemical; settings: buffer, time 24-48 hrs; procedure, shortened: as §2
[8] = AUC in CD1 mouse assessed as pibrentasvir1 level at 6 mg/kg, po measured up to 24 hrs; type: ADME, organism-based; set-up: route oral, dose 6 mg/kg, time <=24; settings: in vivo; procedure, shortened: as §4
[9] = Cmax in beagle dog assessed as pibrentasvir1 level at 40 mg, po measured up to 24 hrs; type: ADME, organism-based, Canis lupus familiaris; set-up: route oral, dose 40 mg, time <=24; settings: in vivo; procedure, shortened: as §1

Row | SMILES | AUC [1] | solubility thermodynamic [2] | Stabilty [3] | Cmax [4] | solubility [5] | Stabilty [6] | solubility thermodynamic [7] | AUC [8] | Cmax [9]
1 | COC(=O)N[C@H](C(=O)N1CCC[C@H]1c1nc2cc(F)c([C@H]3CC[C@H](c4cc5nc([C@@H]6CCCN6C(=O)[C@@H](NC(=O)OC)[C@@H](C)OC)n(COC(=O)[C@@H](NC(=O)OCOP(=O)(O)O)C(C)C)c5cc4F)N3c3cc(F)c(N4CCC(c5ccc(F)cc5)CC4)c(F)c3)cc2[nH]1)[C@@H](C)OC | 122 ng·h/mL | 114 µg/mL (≈ 81.6 µM) | 38% | 498 ng/mL | > 1000 µg/mL | 95% | < 0.1 µg/mL | 8840 ng·h/mL | 16 ng/mL
2 | COC(=O)N[C@H](C(=O)N1CCC[C@H]1c1nc2cc(F)c([C@H]3CC[C@H](c4cc5c(cc4F)nc([C@@H]4CCCN4C(=O)[C@@H](NC(=O)OC)[C@@H](C)OC)n5COC(=O)c4ccccc4COP(=O)(O)O)N3c3cc(F)c(N4CCC(c5ccc(F)cc5)CC4)c(F)c3)cc2[nH]1)[C@@H](C)OC | – | 543 µg/mL (≈ 400 µM) | 84% | 132 ng/mL | > 1000 µg/mL | 98% | 92 µg/mL (≈ 67.8 µM) | 2420 ng·h/mL | –
3 | COC(=O)N[C@H](C(=O)N1CCC[C@H]1c1nc2cc(F)c([C@H]3CC[C@H](c4cc5c(cc4F)nc([C@@H]4CCCN4C(=O)[C@@H](NC(=O)OC)[C@@H](C)OC)n5COC(=O)c4cccc(OP(=O)(O)O)c4)N3c3cc(F)c(N4CCC(c5ccc(F)cc5)CC4)c(F)c3)cc2[nH]1)[C@@H](C)OC | – | > 1000 µg/mL | 100% | 46 ng/mL | – | 91% | > 1000 µg/mL | 819 ng·h/mL | –
4 | COC(=O)N[C@H](C(=O)N1CCC[C@H]1c1nc2cc(F)c([C@H]3CC[C@H](c4cc5c(cc4F)nc([C@@H]4CCCN4C(=O)[C@@H](NC(=O)OC)[C@@H](C)OC)n5COC(=O)CCCOP(=O)(O)O)N3c3cc(F)c(N4CCC(c5ccc(F)cc5)CC4)c(F)c3)cc2[nH]1)[C@@H](C)OC | – | 609 µg/mL (≈ 465 µM) | 80% | 784 ng/mL | > 1000 µg/mL | 76% | 874 µg/mL (≈ 668 µM) | 12600 ng·h/mL | –
5 | COC(=O)N[C@H](C(=O)N1CCC[C@H]1c1nc2cc(F)c([C@H]3CC[C@H](c4cc5nc([C@@H]6CCCN6C(=O)[C@@H](NC(=O)OC)[C@@H](C)OC)n(COC(=O)c6cccc(OP(=O)(O)O)c6)c5cc4F)N3c3cc(F)c(N4CCC(c5ccc(F)cc5)CC4)c(F)c3)cc2[nH]1)[C@@H](C)OC | – | 397 µg/mL (≈ 296 µM) | 100% | 96 ng/mL | > 1000 µg/mL | 96% | 827 µg/mL (≈ 616 µM) | 1510 ng·h/mL | –
6 | COC(=O)N[C@H](C(=O)N1CCC[C@H]1c1nc2cc(F)c([C@H]3CC[C@H](c4cc5c(cc4F)nc([C@@H]4CCCN4C(=O)[C@@H](NC(=O)OC)[C@@H](C)OC)n5COC(=O)[C@@H](N)C(C)C)N3c3cc(F)c(N4CCC(c5ccc(F)cc5)CC4)c(F)c3)cc2[nH]1)[C@@H](C)OC | – | > 1000 µg/mL | – | – | – | – | < 0.2 µg/mL | – | –
7 | COC(=O)N[C@H](C(=O)N1CCC[C@H]1c1nc2cc(F)c([C@H]3CC[C@H](c4cc5c(cc4F)nc([C@@H]4CCCN4C(=O)[C@@H](NC(=O)OC)[C@@H](C)OC)n5COC(=O)N(C)c4ncccc4COP(=O)(O)O)N3c3cc(F)c(N4CCC(c5ccc(F)cc5)CC4)c(F)c3)cc2[nH]1)[C@@H](C)OC | – | > 1000 µg/mL | 90% | 567 ng/mL | > 1000 µg/mL | 92% | > 1000 µg/mL | 9750 ng·h/mL | –
